Experimental data published in ChEMBL document CHEMBL3822375, “Preclinical Characterization of 3β-(N-Acetyl l-cysteine methyl ester)-2aβ,3-dihydrogaliellalactone (GPA512), a Prodrug of a Direct STAT3 Inhibitor for the Treatment of Prostate Cancer” (J Med Chem, 2016).
Converted amounts (≈) assume the structure as drawn. The source made the active and inactive calls. No cut-off for these calls is given here.

Tests used:
Mus musculus [1] = experiment: AUC (0 to infinity) in mouse plasma assessed as galiellalactone level at 10 mg/kg, po by LC-MS/MS analysis; assay type: ADME, organism-based; design: dose 10 mg/kg, route oral, time infinity; conditions: in vivo
How it was run: (§1)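 Single dose to mice; oral, iv or ip as listed, in 5% DMSO/50 mM citrate buffer pH 4.0 (dosing solutions 0.5, 2 or 5 mg/mL). Oral dosing at 20 mL/kg. Terminal blood under barbiturate anaesthesia at eight time-points to 8 h, n=3 mice per time-point, EDTA plasma. Acetonitrile precipitation with internal standard, LC-MS/MS against plasma calibration lines. Non-compartmental analysis on mean data, trapezoidal AUC.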

Mus musculus [2] = experiment: Apparent half life in mouse plasma assessed as galiellalactone level at 10 mg/kg, po by LC-MS/MS analysis; assay type: ADME, organism-based; conditions: in vivo; how it was run: as §1
Mus musculus [3] = experiment: Cmax in mouse plasma assessed as galiellalactone level at 10 mg/kg, po by LC-MS/MS analysis; assay type: ADME, organism-based; design: dose 10 mg/kg, route oral; conditions: in vivo; how it was run: as §1
Mus musculus [4] = experiment: Tmax in mouse plasma assessed as galiellalactone level at 10 mg/kg, po by LC-MS/MS analysis; assay type: ADME, organism-based; conditions: in vivo
Mus musculus [5] = experiment: AUC (0 to t) in mouse plasma assessed as galiellalactone level at 10 mg/kg, po by LC-MS/MS analysis; assay type: ADME, organism-based; conditions: in vivo; how it was run: as §1
[6] = Chemical stability of the compound in phosphate buffer saline assessed as half life at 10 uM at pH 7.4 by LC-MS/MS analysis; assay type: physicochemical; conditions: phosphate buffered saline
How it was run: (§2)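 Compound diluted from DMSO (or methanol) stock to 10 µM, 2% solvent final, n=2. Matrix was 0.1 M PBS pH 7.4, or […] HCl with 2 mg/mL NaCl adjusted to pH 1.2. Mixed on a shaker; sampled at nominal 5, 15, 30 and 60 min plus T=0. LC-MS/MS with internal standard; % remaining relative to T=0. Formation of parent also monitored.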

[7] = Half life of compound in acidic buffer at pH 1.2 at 10 uM by LC-MS analysis; assay type: physicochemical; how it was run: as §2
[8] = Antiproliferative activity against human DU145 cells after 72 hrs by WST-1 proliferation assay; assay type: functional, cell-based; conditions: DU-145, 72 h
How it was run: (§3)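 Cells in RPMI-1640 (DU145, LNCaP, LNCaP-IL6+) or HAM's F-12 (PC3) with 10% FBS. DU145 and LNCaP-IL6+ seeded at 2 000 cells/well, LNCaP and PC3 at 5 000 cells/well, adhered 24 h, then exposed to compound for 72 h. WST-1 absorbance read at 450 nm with 630 nm reference. Background subtracted; expressed as percent of untreated cells.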

[9] = Apparent permeability from apical to basolateral side in human Caco2 cells at 20 uM measured after 120 mins by UPLC-MS/MS analysis; assay type: ADME, cell-based; conditions: Caco-2
How it was run: (§4)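 Caco-2 monolayers in Hanks' balanced salt solution with 10 mM Hepes, pH 7.4. Apical and basolateral transport measured at 20 µM test item. Both compartments sampled at 0, 60 and 120 min and analysed by UPLC-MS/MS.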

Mus musculus [10] = experiment: AUC (0 to infinity) in mouse plasma at 10 mg/kg, po by LC-MS/MS analysis; assay type: ADME, organism-based; design: dose 10 mg/kg, route oral, time infinity; conditions: in vivo; how it was run: as §1
[11] = Tmax in mouse plasma at 5 mg/kg, ip by LC-MS/MS analysis; assay type: ADME, organism-based
[12] = Apparent half life in mouse plasma at 1.25 mg/kg, iv by LC-MS/MS analysis; assay type: ADME, organism-based; conditions: read-out: t1/2(app); how it was run: as §1
LNCaP [13] = experiment: Cytotoxicity against human LNCAP cells assessed as inhibition of cell viability at 3 uM after 72 hrs by WST-1 proliferation assay; assay type: functional, cell-based; how it was run: as §3
[14] = Half life in mouse plasma at 5 uM by LC-MS/MS analysis; assay type: ADME, cell-free
How it was run: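 Plasma of each species incubated at 37 °C with compound at 5 µM initial, 1% DMSO, n=2. Simvastatin and eucatropine run as controls. Aliquots taken at 0, 5, 15, 30 and 60 min and quenched with acetonitrile containing internal standard, then analysed by LC-MS/MS.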

[15] = Cmax in mouse plasma at 1.25 mg/kg, iv by LC-MS/MS analysis; assay type: ADME, organism-based; design: dose 1.25 mg/kg, route intravenous; how it was run: as §1
[16] = Tmax in mouse plasma at 1.25 mg/kg, iv by LC-MS/MS analysis; assay type: ADME, organism-based
Mus musculus [17] = experiment: AUC (0 to infinity) in mouse plasma at 5 mg/kg, ip by LC-MS/MS analysis; assay type: ADME, organism-based; design: dose 5 mg/kg, route intraperitoneal, time infinity; conditions: in vivo; how it was run: as §1
[18] = Metabolic stability in mouse hepatocytes assessed as compound disappearance measured after 2 hrs by LC-MS/MS analysis; assay type: ADME, cell-based, Hepatocyte; conditions: read-out: Drug degradation
How it was run: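 Cryopreserved mouse hepatocytes incubated with an initial 10 µM test item (DMSO stock) in Celsis InVitro HI medium, pH 7.4, 37 °C. Cell viability checked by Trypan blue. Sampled at 0 and 120 min and stopped with an equal volume of acetonitrile. Analysed by UPLC/Q-TOF-MS.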

DU-145 [19] = experiment: Antiproliferative activity against human DU145 cells expressing pSTAT3 at 3 uM after 72 hrs by WST-1 proliferation assay; assay type: functional, cell-based; how it was run: as §3
DU-145 [20] = experiment: Cytotoxicity against human DU145 cells expressing pSTAT3 assessed as inhibition of cell viability at 3 uM after 72 hrs by WST-1 proliferation assay; assay type: functional, cell-based; how it was run: as §3
[21] = Efflux ratio of apparent permeability across apical to basolateral side over basolateral to apical side in human Caco2 cells at 20 uM measured after 120 mins by UPLC-MS/MS analysis; assay type: ADME, cell-based; conditions: caco-2, 2 h; how it was run: as §4
Mus musculus [22] = experiment: AUC (0 to infinity) in mouse plasma at 1.25 mg/kg, iv by LC-MS/MS analysis; assay type: ADME, organism-based; design: dose 1.25 mg/kg, time infinity, route intravenous; conditions: in vivo; how it was run: as §1
PC-3 [23] = experiment: Antiproliferative activity against human PC3 cells at 3 uM after 72 hrs by WST-1 proliferation assay; assay type: functional, cell-based; how it was run: as §3
Hepatocyte = experiment: Drug level in mouse hepatocytes treated with 3-beta-(N-Acetyl-L-cysteine methyl ester)-2a-beta,3-dihydrogaliellalactone measured after 2 hrs by UPLC-MS analysis; assay type: ADME, cell-based
How it was run: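 Cryopreserved mouse hepatocytes in Celsis InVitro HI medium, pH 7.4, 37 °C, with 10 µM initial compound from DMSO stock. Sampled at 0 and 120 min, quenched with an equal volume of acetonitrile, analysed by UPLC/Q-TOF-MS. Viability checked by Trypan blue.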

[24] = Apparent half life in mouse plasma at 10 mg/kg, po by LC-MS/MS analysis; assay type: ADME, organism-based; conditions: read-out: t1/2(app); how it was run: as §1
Mus musculus [25] = experiment: AUC (0 to t) in mouse plasma at 5 mg/kg, ip by LC-MS/MS analysis; assay type: ADME, organism-based; conditions: in vivo; how it was run: as §1
PC-3 [26] = experiment: Cytotoxicity against human PC3 cells assessed as inhibition of cell viability at 3 uM after 72 hrs by WST-1 proliferation assay; assay type: functional, cell-based; how it was run: as §3
Mus musculus [27] = experiment: AUC (0 to t) in mouse plasma at 10 mg/kg, po by LC-MS/MS analysis; assay type: ADME, organism-based; conditions: in vivo; how it was run: as §1
LNCaP [28] = experiment: Cytotoxicity against human LNCAP cells expressing IL6 and pSTAT3 assessed as inhibition of cell viability at 3 uM after 72 hrs by WST-1 proliferation assay; assay type: functional, cell-based; how it was run: as §3
[29] = Volume of distribution in mouse plasma at 1.25 mg/kg, iv by LC-MS/MS analysis; assay type: ADME, organism-based
[30] = Apparent half life in mouse plasma at 5 mg/kg, ip; assay type: ADME, organism-based
[31] = Cmax in mouse plasma at 5 mg/kg, ip by LC-MS/MS analysis; assay type: ADME, organism-based; design: dose 5 mg/kg, route intraperitoneal; how it was run: as §1
[32] = Half life in mouse plasma by LC-MS/MS analysis; assay type: ADME, cell-free
[33] = Drug metabolism in S9 intestinal fraction (unknown origin) assessed as glutathione conjugate formation; assay type: ADME
LNCaP [34] = experiment: Antiproliferative activity against human LNCAP cells expressing IL6 and pSTAT3 at 3 uM after 72 hrs by WST-1 proliferation assay; assay type: functional, cell-based; how it was run: as §3
[35] = Solubility of the compound in phosphate buffer saline at pH 7.4 by LC-MS analysis; assay type: physicochemical; conditions: phosphate buffered saline
Mus musculus [36] = experiment: AUC (0 to t) in mouse plasma at 1.25 mg/kg, iv by LC-MS/MS analysis; assay type: ADME, organism-based; conditions: in vivo; how it was run: as §1
[37] = Stability of compound assessed as compound disappearance measured after 2 hrs by LC-MS/MS analysis; assay type: physicochemical
LNCaP [38] = experiment: Antiproliferative activity against human LNCAP cells at 3 uM after 72 hrs by WST-1 proliferation assay; assay type: functional, cell-based; how it was run: as §3
[39] = Clearance in mouse plasma at 1.25 mg/kg, iv by LC-MS/MS analysis; assay type: ADME, organism-based; how it was run: as §1

COC(=O)[C@H](CS[C@H]1C2C(=O)O[C@@H]3CC[C@H](C[C@@H]1C)[C@]23O)NC(=O)c1ccccc1F (stereo partly drawn)
AUC (Mus musculus [1]): 11 µg/mL/min
t1/2(app) (Mus musculus [2]): 3.15 h
Cmax (Mus musculus [3]): 0.057 µg/mL
Tmax (Mus musculus [4]): 0.25 h
AUCt (Mus musculus [5]): 7.8 µg/mL/min

COC(=O)[C@H](CS[C@H]1C2C(=O)O[C@@H]3CC[C@H](C[C@@H]1C)[C@]23O)NC(=O)C(C)C (stereo partly drawn)
AUC (Mus musculus [1]): 21 µg/mL/min
t1/2(app) (Mus musculus [2]): 4.23 h
Cmax (Mus musculus [3]): 0.303 µg/mL
Tmax (Mus musculus [4]): 0.5 h
AUCt (Mus musculus [5]): 15 µg/mL/min
half-life at 10 µM [6]: > 2.5 h

C[C@H]1C[C@H]2CC[C@H]3OC(=O)C([C@@H]1SC[C@H](N)C(=O)O)[C@@]23O (stereo partly drawn)
half-life at 10 µM [7]: > 2.5 h
IC50 [8]: 2.66 µM
half-life at 10 µM [6]: 0.233 h

C[C@@H]1C=C2C(=O)O[C@@H]3CC[C@H](C1)[C@]23O
Papp A→B at 2 h, 20 µM [9]: 659 nm/s
AUC (Mus musculus [10]): 6 µg/mL/min
Tmax [11]: 5 min
half-life [12]: 2.17 h
inhibition (LNCaP [13]): inactive
half-life at 5 µM [14]: 1.23 h
Cmax [15]: 2.96 µg/mL
Tmax [16]: 5 min
AUC (Mus musculus [17]): 372 µg/mL/min
metabolised at 2 h [18]: 45%
Activity (DU-145 [19]): Active
inhibition (DU-145 [20]): Active
Ratio [21]: 2
AUC (Mus musculus [22]): 171 µg/mL/min
Activity (PC-3 [23]): inactive
Drug metabolism (Hepatocyte): metabolite_detected
IC50 [8]: 3.02 µM
half-life [24]: 1.48 h
AUCt (Mus musculus [25]): 351 µg/mL/min
inhibition (PC-3 [26]): inactive
AUCt (Mus musculus [27]): 5 µg/mL/min
inhibition (LNCaP [28]): Active
Vd [29]: 1.4 L/kg
half-life [30]: 2.4 h
Cmax [31]: 5.52 µg/mL
half-life [32]: 1.23 h
Drug metabolism [33]: metabolite_detected
Activity (LNCaP [34]): Active
solubility [35]: 143 µM (≈ 27.8 µg/mL)
AUCt (Mus musculus [36]): 159 µg/mL/min
Stability [37]: Stable
Activity (LNCaP [38]): inactive
half-life at 10 µM [6]: > 9.8 h
clearance [39]: 0.438 L/h/kg

C[C@H]1C[C@H]2CC[C@H]3OC(=O)C([C@@H]1SC[C@H](NC(=O)CC[C@H](N)C(=O)O)C(=O)NCC(=O)O)[C@@]23O (stereo partly drawn)
IC50 [8]: 6.14 µM
half-life at 10 µM [6]: > 2.5 h

COC(=O)[C@H](CS[C@H]1C2C(=O)O[C@@H]3CC[C@H](C[C@@H]1C)[C@]23O)NC(=O)OC(C)(C)C (stereo partly drawn)
AUC (Mus musculus [1]): 17 µg/mL/min
t1/2(app) (Mus musculus [2]): 5.8 h
Cmax (Mus musculus [3]): 0.052 µg/mL
Tmax (Mus musculus [4]): 0.25 h
AUCt (Mus musculus [5]): 11 µg/mL/min
half-life at 10 µM [6]: > 2.5 h

COC(=O)[C@H](CCS[C@H]1C2C(=O)O[C@@H]3CC[C@H](C[C@@H]1C)[C@]23O)NC(C)=O (stereo partly drawn)
AUC (Mus musculus [1]): 155 µg/mL/min
t1/2(app) (Mus musculus [2]): 1.8 h
Cmax (Mus musculus [3]): 1.102 µg/mL
Tmax (Mus musculus [4]): 0.25 h
AUCt (Mus musculus [5]): 150 µg/mL/min

C[C@H]1C[C@H]2CC[C@H]3OC(=O)C([C@@H]1SCCS(=O)(=O)O)[C@@]23O (stereo partly drawn)
IC50 [8]: 11.4 µM
half-life at 10 µM [6]: > 2.5 h
